Key:
Rattus norvegicus [1] = experiment: Antiestrogenic activity in Sprague-Dawley rat assessed as reduction in estradiol induced uterine weight upto 0.06 ug, po after 8 days; assay type: functional; design: scale not given: the % may be the effect or the level left
In short: (§1)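 Immature ovariectomized female Sprague-Dawley rats (~55 g), groups of 12. Estradiol 0.03–0.05 given s.c. daily for 7 days, with test compound or letrozole reference at various doses up to 0.06 per animal, given orally in 0.5% carboxymethylcellulose. Controls received estradiol alone. Uterine weights were taken on day 8 and group means expressed as % reduction versus estradiol-only controls. Potency was taken relative to letrozole.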

Rattus norvegicus [2] = experiment: Antiestrogenic activity in Sprague-Dawley rat assessed as reduction in estradiol induced uterine weight 0.06 ug, po after 8 days relative to letrozole; assay type: functional; in short: as §1
[3] = Acute toxicity in mouse after 24 hrs; assay type: organism-based; details: in vivo
In short: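 Adult mice of both sexes, acclimatized 1 week (12 h light/dark, 21–23 °C), fasted 12 h before dosing. 30 mice in 6 groups of 5 each got a single oral gavage dose, at different dose levels, of a fine-powder aqueous suspension. LD50 was determined, with values as group means of five mice.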

MDA-MB-231 = experiment: Growth inhibition of human MDA-MB-231cells after 48 hrs by sulforhodamine B assay; assay type: functional; details: MDA-MB-231, 48 h
In short: (§2)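 Cells were plated at 5000–40,000 cells/well, depending on doubling time, and preincubated 24 h at 37 °C in 5% CO2. Time-zero plates were TCA-fixed at drug addition. Compounds were dissolved in DMSO and tested at five concentrations (10-fold or ½-log dilutions) for 48 h. Cells were fixed with cold TCA, stained with 0.4% sulforhodamine B and read at 515 nm. GI50 was taken as the concentration giving 50% growth.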

MCF7 = experiment: Growth inhibition of human MCF7 cells after 48 hrs by sulforhodamine B assay; assay type: functional; details: MCF7, 48 h; in short: as §2
T47D = experiment: Growth inhibition of human T47D cells after 48 hrs by sulforhodamine B assay; assay type: functional; in short: as §2
NCI/ADR-RES = experiment: Growth inhibition of human NCI/ADR-RES cells after 48 hrs by sulforhodamine B assay; assay type: functional; in short: as §2
[4] = Growth inhibition of human Hs 578T cells after 48 hrs by sulforhodamine B assay; assay type: functional; in short: as §2
MDA-MB-435 = experiment: Growth inhibition of human MDA-MB-435 cells after 48 hrs by sulforhodamine B assay; assay type: functional; details: MDA-MB-435, 48 h; in short: as §2
MDA-N = experiment: Growth inhibition of human MDA-N cells after 48 hrs by sulforhodamine B assay; assay type: functional; in short: as §2
BT-549 = experiment: Growth inhibition of human BT549 cells after 48 hrs by sulforhodamine B assay; assay type: functional; details: BT-549, 48 h; in short: as §2
IGROV-1 = experiment: Growth inhibition of human IGROV1 cells after 48 hrs by sulforhodamine B assay; assay type: functional; details: IGROV-1, 48 h; in short: as §2
OVCAR-3 = experiment: Growth inhibition of human OVCAR3 cells after 48 hrs by sulforhodamine B assay; assay type: functional; details: OVCAR-3, 48 h; in short: as §2
OVCAR-5 = experiment: Growth inhibition of human OVCAR5 cells after 48 hrs by sulforhodamine B assay; assay type: functional; details: OVCAR-5, 48 h; in short: as §2
OVCAR-8 = experiment: Growth inhibition of human OVCAR8 cells after 48 hrs by sulforhodamine B assay; assay type: functional; details: OVCAR-8, 48 h; in short: as §2
OVCAR-4 = experiment: Growth inhibition of human OVCAR4 cells after 48 hrs by sulforhodamine B assay; assay type: functional; details: OVCAR-4, 48 h; in short: as §2
SK-OV-3 = experiment: Growth inhibition of human SKOV3 cells after 48 hrs by sulforhodamine B assay; assay type: functional; details: SK-OV-3, 48 h; in short: as §2

Row | Structure (SMILES) | Activity (Rattus norvegicus [1]) [%] | potency ratio vs letrozole (Rattus norvegicus [2]) | LD50 at 24 h [3] [mg/kg] | GI50 (MDA-MB-231) [µM] | GI50 (MCF7) [µM] | GI50 (T47D) [µM] | GI50 (NCI/ADR-RES) [µM] | GI50 [4] [µM] | GI50 (MDA-MB-435) [µM] | GI50 (MDA-N) [µM] | GI50 (BT-549) [µM] | GI50 (IGROV-1) [µM] | GI50 (OVCAR-3) [µM] | GI50 (OVCAR-5) [µM] | GI50 (OVCAR-8) [µM] | GI50 (OVCAR-4) [µM] | GI50 (SK-OV-3) [µM]
1 | CC(=O)c1nn(-c2ccccc2)cc1C(=O)c1nn(-c2ccccc2)c(-c2ccccc2)c1C#N | 32.45 | 1.49 | 324 | > 100 | 25.7 | 36.8 | > 100 | 6.46 | > 100 | 0.077 | > 100 | 96.8 | 66.8 | 34.8 | 62.8 | 69.8 | 39.8
2 | Cc1ccc(-n2cc(C(=O)c3nn(-c4ccccc4)c(-c4ccccc4)c3C#N)c(C(=O)c3nn(-c4ccccc4)c(-c4ccccc4)c3C#N)n2)cc1 | 32.43 | 1.49 | 211 | > 100 | 0.061 | 25.7 | > 100 | 37.4 | > 100 | 26.8 | 2.47 | 0.022 | 99.8 | 36.8 | 20.3 | 30.4 | 38.8
3 | CCOC(=O)c1nn(-c2ccc(Cl)cc2)cc1C(=O)c1nn(-c2ccccc2)c(-c2ccccc2)c1C#N | 34.86 | 1.61 | 143 | > 100 | > 100 | > 100 | > 100 | 65 | 71.8 | 62.3 | 39.8 | 93.2 | > 100 | 61.2 | 65.8 | 45.8 | 30.8
4 | N#Cc1c(-c2nnc(O)c3nn(-c4ccccc4)cc23)nn(-c2ccccc2)c1-c1ccccc1 | 32.86 | 1.51 | 114 | 6.21 | > 100 | 2.95 | 2.76 | 46.8 | 21.8 | 13.8 | 44.8 | 92.2 | > 100 | 61.8 | 61.5 | 26.4 | 36.8
5 | Cc1nnc(-c2nn(-c3ccccc3)c(-c3ccccc3)c2C#N)c2cn(-c3ccccc3)nc12 | 23.97 | 1.1 | 32.5 | > 100 | 8.46 | 9.14 | > 100 | 1.39 | > 100 | 38.4 | 96.8 | 92 | 96.8 | > 100 | > 100 | 56.4 | 36.8
6 | N#Cc1c(C(=O)c2cn(-c3ccc(Cl)cc3)nc2C(=O)Nc2ccccc2)nn(-c2ccccc2)c1-c1ccccc1 | 34.87 | 1.61 | 101 | > 100 | > 100 | 33 | > 100 | 8.84 | 2.03 | > 100 | 11.8 | 99.5 | 23.8 | > 100 | > 100 | 28.4 | 9.42
7 | CN(C)/C=C/C(=O)c1nn(-c2ccccc2)c(-c2ccccc2)c1C#N | 41.98 | 1.93 | 232 | 50.4 | 39.8 | 30.2 | 90.6 | > 100 | > 100 | 45.4 | 31.1 | 98 | 98.8 | > 100 | 75.8 | 63.8 | 23.8
8 | N#Cc1c(-c2nnc(-c3nn(-c4ccccc4)c(-c4ccccc4)c3C#N)c3nn(-c4ccc(Cl)cc4)cc23)nn(-c2ccccc2)c1-c1ccccc1 | 43.41 | 2 | 112 | 7.9 | 9.42 | 16 | 7.46 | 9.72 | 9.2 | 2.26 | 1.02 | 98 | 95.8 | > 100 | 61.8 | 43.8 | 36.8
9 | N#Cc1c(C(=O)c2cn(-c3ccccc3)nc2-c2ccccc2)nn(-c2ccccc2)c1-c1ccccc1 | 23.54 | 1.08 | 122 | 49.8 | 33.3 | 28 | 98 | > 100 | 61 | 3.36 | 1.12 | > 100 | 4.94 | 6.23 | 9.83 | 5.49 | > 100
10 | CCOC(=O)c1nn(-c2ccccc2)cc1C(=O)c1nn(-c2ccccc2)c(-c2ccccc2)c1C#N | 23.98 | 1.1 | 122 |  | 5.49 | > 100 | > 100 |  | > 100 | 38.4 | 31.8 | > 100 |  |  | > 100 | > 100 | 
11 | N#Cc1c(C(=O)/C=C/N2CCOCC2)nn(-c2ccccc2)c1-c1ccccc1 | 43.43 | 2 | 463 | > 100 | 5.49 | > 100 | > 100 | > 100 | > 100 | 38.4 | 41.4 | 88 | 21.5 | 90.8 | > 100 | 62.8 | 33.8
12 | Cc1ccc(-n2cc(C(=O)c3nn(-c4ccccc4)c(-c4ccccc4)c3C#N)c(C(=O)Nc3ccccc3)n2)cc1 | 34.65 | 1.6 | 122 | 6.27 | 34.4 | 30.8 | 2.48 | 63.2 | 2.23 | 5.49 | > 100 | 16.6 | 7.66 | 9.72 | 9.52 | 7.56 | 9.42
13 | N#Cc1c(-c2nnc(-c3ccccc3)c3nn(-c4ccc(Cl)cc4)cc23)nn(-c2ccccc2)c1-c1ccccc1 |  |  |  | 6.42 | 43.8 | 38 | 2.28 | 16.8 | 23.8 | 63.8 | 38.8 | 93.4 | > 100 | 8.94 | 9.23 | 5.49 | > 100
14 | N#Cc1c(-c2nnc(-c3ccccc3)c3cn(-c4ccccc4)nc23)nn(-c2ccccc2)c1-c1ccccc1 | 32.59 |  |  | 8.84 | 9.53 | 21.8 | > 100 | 31.8 | 31.8 | 31.2 | 21.8 | 94.8 | 93.8 | > 100 | 68 | 63 | 32.8

From ChEMBL document CHEMBL1629506, “Design, synthesis and structure-activity relationship study of novel pyrazole-based heterocycles as potential antitumor agents” (Eur J Med Chem, 2010)
